Results published in ChEMBL document CHEMBL2417500, “Cytotoxic diterpenoid pseudodimers from the Korean sponge Phorbas gukhulensis” (J Nat Prod, 2013).

Columns and labels:
[1] = Inhibition of isocitrate lyase (unknown origin)
A549 = assay: Cytotoxicity against human A549 cells by MTT assay; format: functional; details: read-out: LC50 (the source's name)
Procedure, shortened: (§1)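 LC50 is the concentration giving a 50% drop in cell viability relative to untreated controls without inhibitor. It is read from dose–response curves for each sample and reported as mean ± SD of three independent experiments (n = 3).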

[2] = Inhibition of sortase A (unknown origin)
K562 [3] = assay: Cytotoxicity against human K562 cells by MTT assay; format: functional; details: read-out: LC50 (the source's name); procedure, shortened: as §1
[4] = target: Sodium/potassium-transporting ATPase; assay: Inhibition of Na+/K+-ATPase (unknown origin); format: protein-complex assay, Homo sapiens
K562 [5] = assay: Ratio of doxorubicin LC50 to compound LC50 for human K562 cells; format: functional

Row | Structure (SMILES) | IC50 [1] | CC50 (A549) | IC50 [2] | CC50 (K562 [3]) | IC50 [4] | RatioLC50 (K562 [5])
1 | CC(=O)O[C@@H](C=O)[C@]1(C)CC[C@H](C(C)C)[C@@H]1c1cc([C@]2(O)Cc3cc(O)c(=O)c(C)c4c3[C@@H](O2)[C@H](O)[C@]2(C)CC[C@H](C(C)C)[C@H]42)cc(O)c(=O)c1C [GUKULENIN A] | > 100 µM | 320 nM | > 100 µM | 260 nM | > 100 µM | –
2 | CO[C@@H](NC(C)=O)[C@H](O)[C@]1(C)CC[C@H](C(C)C)[C@@H]1c1cc([C@]2(O)Cc3cc(O)c(=O)c(C)c4c3[C@@H](O2)[C@H](O)[C@]2(C)CC[C@H](C(C)C)[C@H]42)cc(O)c(=O)c1C | > 100 µM | 100 nM | > 100 µM | 120 nM | > 100 µM | –
3 | CC(=O)N[C@H](O)[C@H](O)[C@]1(C)CC[C@H](C(C)C)[C@@H]1c1cc([C@]2(O)Cc3cc(O)c(=O)c(C)c4c3[C@@H](O2)[C@H](O)[C@]2(C)CC[C@H](C(C)C)[C@H]42)cc(O)c(=O)c1C | > 100 µM | 550 nM | > 100 µM | 440 nM | > 100 µM | –
4 | COc1cccc2c1C(=O)c1c(O)c3c(c(O)c1C2=O)C[C@@](O)(C(=O)CO)C[C@@H]3O[C@H]1C[C@H](N)[C@H](O)[C@H](C)O1 [DOXORUBICIN] | – | 520 nM | – | 700 nM | – | –
5 | Cc1c([C@H]2[C@@H](C(C)C)CC[C@@]2(C)C(=O)CNCCS(=O)(=O)O)cc([C@]2(O)Cc3cc(O)c(=O)c(C)c4c3[C@@H](O2)[C@H](O)[C@]2(C)CC[C@H](C(C)C)[C@H]42)cc(O)c1=O | > 100 µM | 110 nM | > 100 µM | 320 nM | > 100 µM | –
6 | CC(=O)O[C@@H](C=O)[C@]1(C)CC[C@H](C(C)C)[C@@H]1c1cc(/C(O)=C/c2cc(O)c(=O)c(C)c3c2[C@@H](O)[C@H](O)[C@]2(C)CC[C@H](C(C)C)[C@H]32)cc(O)c(=O)c1C | > 100 µM | 380 nM | > 100 µM | 40 nM | > 100 µM | 17
